Assay [1] is described as follows: reducers of endogenous Her2 protein level, primary screen, SKBR3 breast tumor cells, AlphaScreen, ATP viability (AID 461;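 active = Her2 level under about 52% in both replicate screens, with viability over 70% of control, limit read from the data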;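 as to Her2 level: lower value means less Her2 protein in the cells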;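 as to viability: percent of carrier control wells set as 100% viability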). The following applies: 18-24 h, measured here: SKBR3 viability, ATP luminescence, at 10 µM.
Assay [2] addresses Receptor tyrosine-protein kinase erbB-2 (Homo sapiens) (UniProt P04626). The assay is described as above. The following applies: 18-24 h, at 10 µM, stronger effect = lower value.
Assay [3] can be described thus: SK-BR-3 cell growth inhibitors, pilot screen, 24 h, human (AID 572).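 Also: compound exposure lasted between 18 and 24 h rather than exactly 24 h; 100% = carrier-treated control wells.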 The settings on record: SK-BR-3 viability, CellTiter-Glo luminescence, at 10 µM, stronger effect = lower value. Background: ATP-based viability assays read luminescence as a measure of living cells.
Assay [4] in a line: HUVEC growth inhibition – cell-based, human, primary screen (AID 575;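 active = viability at or below 30% in both replicate assays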;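 also: 100% = median of untreated cell wells with 0.1% DMSO on each plate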). The settings on record: HUVEC proliferation, CellTiter-Glo luminescence, 72 h; at 10 µM; stronger effect = lower value. Put shortly:
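Test system: primary human umbilical vein endothelial cells. Quantity: 1250 cells/well. Compound: single 10 µM dose, 0.1% DMSO, from 5x medium stock. Timing: 72 h treatment at 37 °C. Detection: ATP-based CellTiter-Glo luminescent read. Benchmarks: vehicle and MePR control wells. Format: 384-well plates coated with collagen.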

Assay [5] can be described thus: growth inhibitors of H69AR lung tumor, primary screen, human, duplicate replicates (AID 580;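 active = viability at or under a set limit in both replicates, limit being median viability minus 3 SD, cut at about 48% in these data, passing the limit was not always enough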;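 also: 100% = mean luminescence of untreated wells and 0% = no signal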). The following applies: H69AR lung tumor cells viability, ATP luminescence, 72 h; at 10 µM; stronger effect = lower value.
A short description of assay [6]: reversal of MRP1-mediated doxorubicin resistance, pilot screen, H69AR cells, doxorubicin co-treatment (AID 601;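 active = viability loss from added drug above about 55%, and viability with drug at most 40%, in both replicates, limit read from the data, passing the limit was not always enough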). The following applies: CellTiter-Glo, 72 h, at 10 µM; for differential viability (reversal): stronger effect = higher value.
Assay [7] in a line: 384-well plate pilot, post-Golgi transport modulator project, inhibition of yeast transport mutant growth (AID 636; in the data active = inhibition above about 31%). The following applies: absorbance 615 nm, about 18 h, stronger effect = higher value.
Assay [8] can be described thus: growth suppression of yeast trafficking mutant, preliminary HTS, modulators of trafficking downstream of Golgi apparatus project, 1536-format plate, OD 615 nm (AID 637; in the data active = inhibition above about 30%). The following applies: yeast transport mutant growth, absorbance 615 nm, 18 h; stronger effect = higher value.
Where [9] appears, read: H69AR cells + 2 uM doxorubicin, measured here: viability with 2 uM doxorubicin, stronger effect = lower value.
Setting [10] is: H69AR cells, compound alone cytotoxicity.

The term viability denotes a read-out of living cells in per cent, often relative to untreated cells. In general, inhibition refers to the change of the read-out against control, counted positive when it falls.

Activity calls are given as the source filed them.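 The calls were made as follows, unless noted: active = viability at or below 10% of carrier control in both of two separate runs; inconclusive = viability at or below 10% in only one of the two runs; inactive = the rest.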

Chain of Receptor tyrosine-protein kinase erbB-2 (Homo sapiens) (P04626 whole entry, looked up): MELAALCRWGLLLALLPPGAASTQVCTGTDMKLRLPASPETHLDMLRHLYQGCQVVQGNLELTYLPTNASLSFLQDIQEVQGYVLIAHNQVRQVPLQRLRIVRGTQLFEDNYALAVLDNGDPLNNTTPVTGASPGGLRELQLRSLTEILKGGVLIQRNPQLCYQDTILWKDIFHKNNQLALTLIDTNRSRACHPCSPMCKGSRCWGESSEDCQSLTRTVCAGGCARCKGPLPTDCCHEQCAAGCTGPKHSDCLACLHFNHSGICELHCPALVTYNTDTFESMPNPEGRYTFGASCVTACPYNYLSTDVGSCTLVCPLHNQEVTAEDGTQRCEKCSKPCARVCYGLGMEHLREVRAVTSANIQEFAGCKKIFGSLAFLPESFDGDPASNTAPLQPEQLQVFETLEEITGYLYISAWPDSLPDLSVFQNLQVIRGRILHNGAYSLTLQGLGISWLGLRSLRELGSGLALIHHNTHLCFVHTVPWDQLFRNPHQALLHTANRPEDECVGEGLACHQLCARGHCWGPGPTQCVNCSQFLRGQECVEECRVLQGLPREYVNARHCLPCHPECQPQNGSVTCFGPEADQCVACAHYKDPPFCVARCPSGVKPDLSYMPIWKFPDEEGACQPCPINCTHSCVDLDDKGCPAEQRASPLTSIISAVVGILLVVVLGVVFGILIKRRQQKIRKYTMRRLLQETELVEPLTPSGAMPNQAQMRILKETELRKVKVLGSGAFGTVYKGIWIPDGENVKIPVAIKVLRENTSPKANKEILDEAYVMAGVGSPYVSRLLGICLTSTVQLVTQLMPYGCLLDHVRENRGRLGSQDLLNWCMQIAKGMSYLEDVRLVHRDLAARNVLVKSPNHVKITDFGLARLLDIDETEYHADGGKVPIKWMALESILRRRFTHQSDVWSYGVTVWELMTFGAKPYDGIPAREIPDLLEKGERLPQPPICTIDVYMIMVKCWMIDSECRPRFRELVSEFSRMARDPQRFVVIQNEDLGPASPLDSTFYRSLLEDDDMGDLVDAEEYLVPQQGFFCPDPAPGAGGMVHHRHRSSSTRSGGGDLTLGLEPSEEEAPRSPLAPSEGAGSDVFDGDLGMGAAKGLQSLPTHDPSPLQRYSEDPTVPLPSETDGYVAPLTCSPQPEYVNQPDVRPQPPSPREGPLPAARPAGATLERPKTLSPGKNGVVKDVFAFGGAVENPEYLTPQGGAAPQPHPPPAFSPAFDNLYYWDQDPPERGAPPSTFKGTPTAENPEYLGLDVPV

On to `Cc1nnc(SCC(=O)N2c3ccccc3CC2C)s1` (stereo not given), for which the viability in assay [1] was 105%; in assay [3] it was 105% (inactive); in assay [4], 99.3% (inactive); in assay [5], 92% (inactive); in assay [6] (setting [9]) it was 92.7%; in assay [6] (setting [10]) it was 92%. In assay [2], the Her2 level is 106% (inactive). In assay [6] (H69AR cells + 2 uM doxorubicin), the differential viability (reversal) is -0.71% (inactive). Moreover, the figures for the inhibition in assay [7] and in assay [8] were -1.73% (inactive) and 0.81% (inactive), respectively.
For the compound `COc1ccc(N=c2scc(-c3ccc(S(=O)(=O)N4CCOCC4)cc3)n2CCCO)cc1`, the viability in assay [1] is 85.5%; in assay [3], 85.5% (inactive); in assay [4], 96.4% (inactive); in assay [5] it was 72.8% (inactive); in assay [6] (setting [9]) it was 35.6%; in assay [6] (setting [10]) it was 72.8%. The Her2 level in assay [2] was 80.5% (inactive). Besides, the differential viability (reversal) in assay [6] (H69AR cells + 2 uM doxorubicin) is 37.2% (inactive). For the same compound, the inhibition was 1.67% (inactive) in assay [7] and -8.5% (inactive) in assay [8].
As to `Cc1ccccc1NC(=O)C1CCN(c2cnccn2)CC1`, the viability in assay [1] was 98.5%; in assay [3], 98.5% (inactive); in assay [4], 89.2% (inactive); in assay [5] it was 101% (inactive); in assay [6] (setting [9]), 92.2%; in assay [6] (setting [10]), 101%. For the same compound, in assay [2], the Her2 level is 103% (inactive). For the same compound, the differential viability (reversal) in assay [6] (H69AR cells + 2 uM doxorubicin) was 8.59% (inactive). Besides, the inhibition in assay [7] is -7.07% (inactive); in assay [8], -5.48% (inactive).
Regarding `COCCN(CCOC)S(=O)(=O)c1ccc(C(=O)Nc2nnc(C3CC3)o2)cc1`, the viability is 75% in assay [1]; 75% (inactive) in assay [3]; 80.5% (inactive) in assay [4]; 82.7% (inactive) in assay [5]; 84.2% in assay [6] (setting [9]); 82.7% in assay [6] (setting [10]). Also, in assay [2], the Her2 level was 86% (inactive). For the same compound, the differential viability (reversal) in assay [6] (H69AR cells + 2 uM doxorubicin) was -1.53% (inactive). Further, the inhibition in assay [7] was -3.65% (inactive); in assay [8], 1.48% (inactive).
In the case of `C=CCN1C(=O)/C(=C2\SC(N3CCOCC3)=NC2=O)c2cc(Br)ccc21`, the viability was 82.5% in assay [1]; 82.5% (inactive) in assay [3]; 86.1% (inactive) in assay [4]; 83.1% (inactive) in assay [5]; 87.5% in assay [6] (setting [9]); 83.1% in assay [6] (setting [10]). Also, in assay [2], the Her2 level is 84.5% (inactive). Moreover, the differential viability (reversal) in assay [6] (H69AR cells + 2 uM doxorubicin) was -4.46% (inactive). The figures for the inhibition in assay [7] and in assay [8] were -1.32% (inactive) and -2.55% (inactive), respectively.
On to `CCC(C)N=C1SCC(C)(/C=N/O)S1` (stereo not given), for which the viability is 97% in assay [1]; 97% (inactive) in assay [3]; 116% (inactive) in assay [4]; 104% (inactive) in assay [5]; 95.8% in assay [6] (setting [9]); 104% in assay [6] (setting [10]). The Her2 level in assay [2] is 88.5% (inactive). In addition, the differential viability (reversal) in assay [6] (H69AR cells + 2 uM doxorubicin) was 7.86% (inactive). Further, the inhibition is -2.37% (inactive) in assay [7] and -0.98% (inactive) in assay [8].
Take `CC1Cc2nc(SCC(=O)Nc3ccccc3F)n(C)c(=O)c2S1` (stereo not given): the viability in assay [1] is 104%; in assay [3], 104% (inactive); in assay [4], 92.4% (inactive); in assay [5], 93.5% (inactive); in assay [6] (setting [9]), 93.8%; in assay [6] (setting [10]) it was 93.5%. The Her2 level in assay [2] was 89.5% (inactive). For the same compound, the differential viability (reversal) in assay [6] (H69AR cells + 2 uM doxorubicin) is -0.345% (inactive). The inhibition in assay [7] was -7.95% (inactive); in assay [8], 4.29% (inactive).
As for `CCOC(=O)c1nnn(CC(=O)Nc2cccc(F)c2)c1C(=O)OCC`, the viability in assay [1] was 112%; in assay [3], 112% (inactive); in assay [4] it was 100% (inactive); in assay [5], 96.2% (inactive); in assay [6] (setting [9]) it was 92.4%; in assay [6] (setting [10]), 96.2%. Also, the Her2 level in assay [2] is 95% (inactive). Moreover, the differential viability (reversal) in assay [6] (H69AR cells + 2 uM doxorubicin) is 3.89% (inactive). Besides, the figures for the inhibition in assay [7] and in assay [8] were -1.04% (inactive) and -6.35% (inactive), respectively.
Consider `Cc1ccc(C(C)n2cc(C(=O)NCCN3CCN(C)CC3)nn2)cc1` (stereo not given), for which the viability in assay [1] was 106%; in assay [3], 106% (inactive); in assay [4] it was 93.5% (inactive); in assay [5] it was 86.1% (inactive); in assay [6] (setting [9]), 91.1%; in assay [6] (setting [10]), 86.1%. Also, in assay [2], the Her2 level is 94% (inactive). For the same compound, the differential viability (reversal) in assay [6] (H69AR cells + 2 uM doxorubicin) is -5% (inactive). The values for the inhibition in assay [7] and in assay [8] were -2.21% (inactive) and -6.19% (inactive), respectively.
Regarding `CCn1c(=O)cc(SCC(=O)NCC2CCCO2)c2ccccc21` (stereo not given), the viability in assay [1] is 89%; in assay [3], 89% (inactive); in assay [4], 88.7% (inactive); in assay [5], 87% (inactive); in assay [6] (setting [9]) it was 78.4%; in assay [6] (setting [10]), 87%. Besides, the Her2 level in assay [2] is 87% (inactive). The differential viability (reversal) in assay [6] (H69AR cells + 2 uM doxorubicin) is 8.63% (inactive). The inhibition in assay [7] was -3.03% (inactive); in assay [8], -7.27% (inactive).
Turning to `COc1ccc(C(CC(=O)O)NC(=O)c2ccccc2)cc1OC` (stereo not given), the viability in assay [1] is 110%; in assay [3], 110% (inactive); in assay [4], 94.6% (inactive); in assay [5], 83.6% (inactive); in assay [6] (setting [9]) it was 90.1%; in assay [6] (setting [10]), 83.6%. For the same compound, the Her2 level in assay [2] is 101% (inactive). Also, the differential viability (reversal) in assay [6] (H69AR cells + 2 uM doxorubicin) was -6.46% (inactive). Besides, the values for the inhibition in assay [7] and in assay [8] were 0.78% (inactive) and -6.33% (inactive), respectively.
Take `COC(=O)C1=C(C)NC(=O)C1(NC(=O)c1cccnc1)C(F)(F)F` (stereo not given): the viability in assay [1] was 126%; in assay [3], 126% (inactive); in assay [4], 99.4% (inactive); in assay [5], 103% (inactive); in assay [6] (setting [9]) it was 88.7%; in assay [6] (setting [10]), 103%. Also, the Her2 level in assay [2] was 96.5% (inactive). Besides, the differential viability (reversal) in assay [6] (H69AR cells + 2 uM doxorubicin) is 14% (inactive). The inhibition in assay [7] is -2.5% (inactive); in assay [8], 0.55% (inactive).
On to `O=C1NC(Cc2c[nH]c3ccccc23)C(=O)N1CCOc1ccccc1` (stereo not given), for which the viability in assay [1] is 79.5%; in assay [3], 79.5% (inactive); in assay [4], 73.2% (inactive); in assay [5] it was 94.4% (inactive); in assay [6] (setting [9]), 94.2%; in assay [6] (setting [10]), 94.4%. Besides, in assay [2], the Her2 level is 89% (inactive). Further, in assay [6] (H69AR cells + 2 uM doxorubicin), the differential viability (reversal) was 0.2% (inactive). In addition, the inhibition is -2.76% (inactive) in assay [7] and -1.83% (inactive) in assay [8].
Take `COc1cc2c(=O)n(Cc3ccccc3)c(=O)n(CC(=O)NCc3ccco3)c2cc1OC`: the viability in assay [1] was 126%; in assay [3] it was 126% (inactive); in assay [4] it was 95.4% (inactive); in assay [5], 86.2% (inactive); in assay [6] (setting [9]), 87%; in assay [6] (setting [10]) it was 86.2%. Besides, the Her2 level in assay [2] was 83% (inactive). Moreover, in assay [6] (H69AR cells + 2 uM doxorubicin), the differential viability (reversal) was -0.76% (inactive). The values for the inhibition in assay [7] and in assay [8] were -8% (inactive) and -3.65% (inactive), respectively.
In the case of `CCOc1nc(SCCOc2ccccc2)nc(N(C)C)n1`, the viability in assay [1] was 96%; in assay [3] it was 96% (inactive); in assay [4] it was 72.4% (inactive); in assay [5], 107% (inactive); in assay [6] (setting [9]) it was 102%; in assay [6] (setting [10]) it was 107%. In addition, in assay [2], the Her2 level was 115% (inactive). Also, the differential viability (reversal) in assay [6] (H69AR cells + 2 uM doxorubicin) is 4.17% (inactive). Also, the inhibition is -1.84% (inactive) in assay [7] and -3.5% (inactive) in assay [8].
`Cc1ccc(C)c(/C(O)=C2\C(=O)C(=O)N(CCCN3CCOCC3)C2c2cccnc2)c1` (stereo not given): the viability was 99% in assay [1]; 99% (inactive) in assay [3]; 91.4% (inactive) in assay [4]; 90.2% (inactive) in assay [5]; 95.3% in assay [6] (setting [9]); 90.2% in assay [6] (setting [10]). Moreover, the Her2 level in assay [2] is 101% (inactive). In addition, the differential viability (reversal) in assay [6] (H69AR cells + 2 uM doxorubicin) is -5.11% (inactive). Also, the inhibition in assay [7] was -3.59% (inactive); in assay [8] it was -2.33% (inactive).
